According to ChEMBL document CHEMBL1121539, “Antitumor structure-activity relations. Nitrosoureas vs. L-1210 leukemia” (J Med Chem, 1980):

Experiments:
[1] = Partition coefficient (logP); format: physicochemical; conditions: octanol/water
Procedure, shortened: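 Shake partitioning between octanol and distilled water gave log P. For carboxylate substituents, log P was taken in 0.1 N NaOH, with Na+ as counterion.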

[2] = test system: Mus musculus; test: Tested for toxicity against L-1210 leukemia cells in mice after ip administration, activity is expressed as LD10; format: organism-based; conditions: in vivo
[3] = organism: Mus musculus; test: Tested for 3 log kill of leukemia cells (i.e., a reduction of 1000-fold in tumor cells); format: functional
Procedure, shortened: (§1)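 L-1210 leukemia cells (10^4) were inoculated intracerebrally into BDF2 mice, and drug was given intraperitoneally. The end point was the dose giving 3 log kill, expressed as log 1/C. The value comes from one or more individual experiments.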

[4] = test system: L1210; test: Tested for 3 log kill of leukemia cells; format: functional, Mus musculus; procedure, shortened: as §1
[5] = test system: L1210; test: Toxicity against L-1210 leukemia cells in mice after intraperitoneal administration, activity is expressed as LD10; conditions: mouse, in vivo, ip

Row | Compound | logP [1] | log(1/LD10) [2] | log(1/C) [3] | log(1/C) [4] | log(1/LD10) [5] | logP ([1]; read-out: logP)
1 | O=NN(CCCl)C(=O)N[C@H]1CC[C@H](O)CC1 | 1.1 | 0.774 |  |  |  | 
2 | O=NN(CCF)C(=O)N[C@H]1CC[C@@H](C(=O)O)CC1 | 1.1 |  | 1.06 |  |  | 
3 | O=NN(CCCl)C(=O)NC(Cc1ccccc1)C(=O)O (stereo unspecified) |  |  |  | 1.1 | 0.563 | 2.59
4 | O=NN(CCF)C(=O)NC1CCSCC1 |  |  |  | 1.69 | 0.827 | 1.43
5 | O=NN(CCF)C(=O)NC1CCS(=O)(=O)CC1 |  |  |  | 1.92 | 0.922 | -0.39
6 | CCOC(=O)C1CCC(NC(=O)N(CCCl)N=O)CC1 (stereo unspecified) |  |  |  | 1.51 | 0.967 | 2.2
7 | O=NN(CCCl)C(=O)N[C@H]1C(O)O[C@H](CO)[C@@H](O)[C@@H]1O (stereo in doubt; 75) [CHLOROZOTOCIN] | -1.02 |  |  | 1.76 | 1.03 | 
8 | Cc1cccc(C)c1NC(=O)N(CCCl)N=O |  |  |  | 1.29 | 0.864 | 2.57
9 | CC(C)C1CCC(NC(=O)N(CCF)N=O)CC1 (stereo unspecified) |  |  |  | 1.05 | 0.388 | 3.67
10 | COC(=O)[C@H]1CC[C@@H](NC(=O)N(CCCl)N=O)CC1 |  |  |  | 1.51 | 0.733 | 1.89
11 | CC(C)(C)C1CCC(NC(=O)N(CCCl)N=O)CC1 (stereo unspecified) |  |  |  | 0.684 | -0.212 | 4.66
12 | O=NN(CCCl)C(=O)NC(CCC(=O)O)C(=O)O (stereo unspecified) |  |  |  | 0.87 | 0.037 | 0.6
13 | CC1CC(NC(=O)N(CCCl)N=O)CC(C)(C)C1 (stereo unspecified) |  |  |  | 0.294 | -0.434 | 4.06
14 | C[C@H]1CCC[C@@H](NC(=O)N(CCCl)N=O)C1 |  |  |  | 1.09 | 0.315 | 3.37
15 | O=NN(CCCl)C(=O)NC1CSCSC1 |  |  |  | 1.81 | 1.07 | 2.08
16 | CC(C)(Cc1ccccc1)NC(=O)N(CCCl)N=O |  |  |  | 0.737 | -0.422 | 3.42
17 | O=NN(CCCl)C(=O)N[C@H]1CC[C@@H](C(=O)O)CC1 |  |  |  | 1.63 | 1.03 | 1.68
18 | C[C@H]1S(=O)(=O)C[C@@H](NC(=O)N(CCCl)N=O)CS1(=O)=O |  |  |  | 1.89 | 1.04 | -0.53
19 | CC(=O)O[C@H]1CCCC[C@@H]1NC(=O)N(CCCl)N=O |  |  |  | 1.65 | 0.91 | 2.56
20 | O=NN(CCCl)C(=O)NC1CCCCC1NC(=O)N(CCCl)N=O (stereo unspecified) |  |  |  | 1.5 | 0.423 | 3.57
21 | CCC1CCC(NC(=O)N(CCF)N=O)CC1 (stereo unspecified) |  |  |  | 0.736 | 0.515 | 3.26
22 | O=NN(CCCl)C(=O)N[C@@H]1CCCC[C@H]1O |  |  |  | 1.82 | 1.1 | 1.34
23 | O=NN(CCCl)C(=O)NC1CCS(=O)(=O)C1 (stereo unspecified) |  |  |  | 1.82 | 1.13 | 0.57

Row | Compound | logP [1] | log(1/LD10) [2] | log(1/C) [3] | log(1/C) [4] | log(1/LD10) [5] | logP ([1]; read-out: logP)
24 | CC(=O)OCC1CCC(NC(=O)N(CCF)N=O)CC1 (stereo unspecified) |  |  |  | 0.984 | 0.705 | 1.77
25 | O=NN(CCCl)C(=O)N[C@H]1CC[C@H](C(=O)O)CC1 |  |  |  | 1.47 | 1.01 | 1.53
26 | CC1(NC(=O)N(CCCl)N=O)CCCC1 |  |  |  | 0.576 | -0.03 | 2.7
27 | O=COCC1CCC(NC(=O)N(CCCl)N=O)CC1 (stereo unspecified) |  |  |  | 1.62 | 1.12 | 1.85
28 | O=NN(CCCl)C(=O)NC1CC2CCC1C2 (stereo unspecified) |  |  |  | 1.21 | 0.591 | 2.98
29 | O=NN(CCF)C(=O)NC1C2CC3CC(C2)CC1C3 (stereo unspecified) |  |  |  | 0.797 | 0.592 | 3.04
30 | O=NN(CCCl)C(=O)NC1(C(=O)O)CCCC1 |  |  |  | 0.605 | 0.308 | 1.82
31 | O=NN(CCF)C(=O)NC1CCC(NC(=O)N(CCCl)N=O)CC1 (stereo unspecified) |  |  |  | 1.37 | 0.595 | 2.41
32 | O=NN(CCF)C(=O)NC1CCCCC1 |  |  |  | 1.34 | 0.806 | 2.25
33 | O=NN(CCF)C(=O)NC1CCSc2ccccc21 (stereo unspecified) |  |  |  | 1.31 | 0.896 | 2.33
34 | CCCCCC(C)NC(=O)N(CCCl)N=O (stereo unspecified) |  |  |  | 0.853 | 0.642 | 3.55
35 | O=NN(CCCl)C(=O)N[C@H]1C(O)O[C@H](CO)[C@@H](O)[C@@H]1O (stereo in doubt; 103) [CHLOROZOTOCIN] | -0.66 |  |  | 1.46 | 0.928 | 
36 | CCOC(=O)C1(NC(=O)N(CCCl)N=O)CCCCC1 |  |  |  | 0.582 | -0.214 | 3.45
37 | O=NN(CCCl)C(=O)NC1CCCC(C(=O)O)C1 (stereo unspecified) |  |  |  | 1.47 | 0.912 | 1.86
38 | CN(C(=O)N(CC/C=N/C(=O)N(CCCl)N=O)N=O)C1CCCCC1 |  |  |  | 0.353 | -0.207 | 3.19
39 | CC(=O)OCC1CCC(NC(=O)N(CCCl)N=O)CC1 (stereo unspecified) |  |  |  | 1.66 | 1.02 | 2.35
40 | O=NN(CCCl)C(=O)NC1CCSCC1 |  |  |  | 2.1 | 1.25 | 2.07
41 | CC(C)(C)C1CCCC(NC(=O)N(CCCl)N=O)C1 (stereo unspecified) |  |  |  | 0.763 | 0.239 | 4.6
42 | O=NN(CCCl)C(=O)N[C@@H]1CCCC[C@@H]1O |  |  |  | 1.32 | 0.698 | 1.75
43 | O=NN(CCCl)C(=O)NC1C=CCCC1 (stereo unspecified) |  |  |  | 1.16 | 0.848 | 2.45
44 | O=NN(CCCl)C(=O)N[C@H]1CC[C@H](CC(=O)O)CC1 |  |  |  | 1.65 | 0.863 | 2.16
45 | O=NN(CCF)C(=O)NC1CC2CCC1C2 (stereo unspecified) |  |  |  | 1.25 | 0.547 | 2.4
46 | CCOC(=O)C1(NC(=O)N(CCCl)N=O)CCCC1 |  |  |  | 0.562 | 0.072 | 2.88
